Reference: ChEMBL document CHEMBL3797085, “Structure-Based Design and Synthesis of Novel Inhibitors Targeting HDAC8 from Schistosoma mansoni for the Treatment of Schistosomiasis” (J Med Chem, 2016)

How the values were obtained:
Schistosoma mansoni [1] = test: Antiparasitic activity against schistosomula stage of Schistosoma mansoni assessed as parasite viability at 10 uM after 48 hrs by Alamar Blue assay relative to control; type: functional
How it was run: (§1)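 Mechanically transformed S. mansoni schistosomula, 100 per well, in Medium 199 with 10% FCS, penicillin, streptomycin and rifampicin, held 3 h at 37°C/5% CO2 before use. […] Resazurin added at 48 h; fluorescence (ex 530/em 590 nm) read 24 h later, corrected for drug-medium background. Ethanol-killed larvae as dead control. Triplicate wells, two biological replicates.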

Schistosoma mansoni [2] = test: Antiparasitic activity against schistosomula stage of Schistosoma mansoni assessed as parasite viability at 20 uM after 48 hrs by Alamar Blue assay relative to control; type: functional; how it was run: as §1
[3] = Cytotoxicity against HEK293 cells assessed as cell viability at 50 uM after 24 hrs by Alamar Blue assay relative to control; type: cell-based; conditions: human, read-out: Activity
How it was run: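 AlamarBlue added after 24 h, incubated a further 21 h; resorufin fluorescence ex 560/em 590 nm. Triplicates; viability relative to untreated cells; daunorubicin positive control.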

Histone deacetylase 8 [4] = target: T1, Histone deacetylase 8 (Schistosoma mansoni, UniProt A5H660); test: Inhibition of recombinant Schistosoma mansoni HDAC8 expressed in Escherichia coli using Fluor de Lys as substrate preincubated for 90 mins followed by BML-KI176 addition measured after 45 mins by fluorescence assay
T1 sequence (A5H660 whole entry): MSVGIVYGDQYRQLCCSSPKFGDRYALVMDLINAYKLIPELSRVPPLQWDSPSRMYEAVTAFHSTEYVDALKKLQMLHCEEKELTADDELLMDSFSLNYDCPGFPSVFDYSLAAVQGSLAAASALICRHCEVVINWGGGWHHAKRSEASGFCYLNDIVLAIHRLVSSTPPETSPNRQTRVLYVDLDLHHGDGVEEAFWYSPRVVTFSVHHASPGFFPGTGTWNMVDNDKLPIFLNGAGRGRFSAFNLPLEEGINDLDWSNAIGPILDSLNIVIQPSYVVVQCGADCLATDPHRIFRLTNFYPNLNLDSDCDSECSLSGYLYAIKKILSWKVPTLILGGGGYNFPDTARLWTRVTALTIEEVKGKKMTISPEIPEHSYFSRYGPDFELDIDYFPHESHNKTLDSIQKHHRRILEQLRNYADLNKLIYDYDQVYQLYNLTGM
How it was run: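 smHDAC8 produced in E. coli. Fluor de Lys kit: compound, Fluor de Lys-HDAC8 substrate (50 µM) and enzyme incubated 90 min at 37°C, then Developer II for 45 min at 30°C. Reaction stopped with trichostatin A (2 µM). Fluorescence read at ex 390/em 460 nm. IC50 given as mean ± S.E.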

Histone deacetylase 8 [5] = target: T2, Histone deacetylase 8 (Homo sapiens, UniProt Q9BY41); test: Inhibition of recombinant human HDAC8 using Fluor de Lys as substrate preincubated for 90 mins followed by BML-KI176 addition measured after 45 mins by fluorescence assay
T2 sequence (Q9BY41 whole entry): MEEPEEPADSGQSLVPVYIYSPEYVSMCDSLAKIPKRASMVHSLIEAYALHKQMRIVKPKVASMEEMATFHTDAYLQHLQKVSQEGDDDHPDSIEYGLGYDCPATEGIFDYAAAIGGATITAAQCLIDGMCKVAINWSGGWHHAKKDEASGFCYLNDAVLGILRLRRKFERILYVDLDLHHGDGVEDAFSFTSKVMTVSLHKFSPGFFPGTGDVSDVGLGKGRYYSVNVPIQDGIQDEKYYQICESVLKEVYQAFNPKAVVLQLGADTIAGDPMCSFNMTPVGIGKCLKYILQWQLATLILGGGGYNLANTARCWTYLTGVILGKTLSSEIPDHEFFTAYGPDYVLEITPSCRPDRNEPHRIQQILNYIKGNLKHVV

Histone deacetylase 1 = Histone deacetylase 1 (Homo sapiens, UniProt Q13547); test: Inhibition of recombinant human HDAC1 using Cbz-(Ac)Lys-AMC as substrate preincubated for 90 mins followed by trypsin addition measured after 20 mins by fluorescence assay
[6] = target: T3, Protein deacetylase HDAC6 (Homo sapiens, UniProt Q9UBN7); test: Inhibition of recombinant human HDAC6 using Cbz-(Ac)Lys-AMC as substrate preincubated for 90 mins followed by trypsin addition measured after 20 mins by fluorescence assay
T3 sequence (Q9UBN7 whole entry): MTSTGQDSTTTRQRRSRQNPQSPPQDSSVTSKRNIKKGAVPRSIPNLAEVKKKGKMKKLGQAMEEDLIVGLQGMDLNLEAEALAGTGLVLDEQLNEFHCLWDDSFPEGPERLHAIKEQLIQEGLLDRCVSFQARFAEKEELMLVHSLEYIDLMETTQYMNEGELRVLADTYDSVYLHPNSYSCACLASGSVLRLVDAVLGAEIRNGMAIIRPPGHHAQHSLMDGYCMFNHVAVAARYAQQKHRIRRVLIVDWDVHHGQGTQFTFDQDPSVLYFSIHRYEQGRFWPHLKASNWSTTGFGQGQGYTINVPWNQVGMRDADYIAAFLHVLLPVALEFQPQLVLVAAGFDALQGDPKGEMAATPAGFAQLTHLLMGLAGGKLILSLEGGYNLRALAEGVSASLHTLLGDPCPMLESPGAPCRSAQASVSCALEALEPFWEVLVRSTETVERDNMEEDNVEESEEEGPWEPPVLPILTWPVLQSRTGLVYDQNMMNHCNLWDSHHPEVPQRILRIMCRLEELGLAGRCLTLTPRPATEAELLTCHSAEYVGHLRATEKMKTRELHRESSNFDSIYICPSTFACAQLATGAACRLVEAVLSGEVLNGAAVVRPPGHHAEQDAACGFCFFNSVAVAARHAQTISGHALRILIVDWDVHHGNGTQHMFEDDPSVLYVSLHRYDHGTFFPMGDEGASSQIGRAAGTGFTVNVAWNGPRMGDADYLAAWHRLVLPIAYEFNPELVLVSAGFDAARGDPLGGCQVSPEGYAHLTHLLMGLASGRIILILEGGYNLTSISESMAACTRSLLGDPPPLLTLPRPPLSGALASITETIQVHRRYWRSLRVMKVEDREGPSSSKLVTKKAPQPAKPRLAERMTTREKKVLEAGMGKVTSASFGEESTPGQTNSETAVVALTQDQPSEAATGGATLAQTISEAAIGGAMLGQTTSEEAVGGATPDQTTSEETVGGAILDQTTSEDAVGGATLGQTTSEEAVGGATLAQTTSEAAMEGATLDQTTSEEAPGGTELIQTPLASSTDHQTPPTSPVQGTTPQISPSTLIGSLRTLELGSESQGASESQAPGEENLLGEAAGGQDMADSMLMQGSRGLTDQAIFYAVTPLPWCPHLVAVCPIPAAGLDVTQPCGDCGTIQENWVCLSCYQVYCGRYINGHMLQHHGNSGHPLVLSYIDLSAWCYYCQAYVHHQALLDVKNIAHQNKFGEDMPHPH

Sequence of Histone deacetylase 1 (Q13547 whole entry): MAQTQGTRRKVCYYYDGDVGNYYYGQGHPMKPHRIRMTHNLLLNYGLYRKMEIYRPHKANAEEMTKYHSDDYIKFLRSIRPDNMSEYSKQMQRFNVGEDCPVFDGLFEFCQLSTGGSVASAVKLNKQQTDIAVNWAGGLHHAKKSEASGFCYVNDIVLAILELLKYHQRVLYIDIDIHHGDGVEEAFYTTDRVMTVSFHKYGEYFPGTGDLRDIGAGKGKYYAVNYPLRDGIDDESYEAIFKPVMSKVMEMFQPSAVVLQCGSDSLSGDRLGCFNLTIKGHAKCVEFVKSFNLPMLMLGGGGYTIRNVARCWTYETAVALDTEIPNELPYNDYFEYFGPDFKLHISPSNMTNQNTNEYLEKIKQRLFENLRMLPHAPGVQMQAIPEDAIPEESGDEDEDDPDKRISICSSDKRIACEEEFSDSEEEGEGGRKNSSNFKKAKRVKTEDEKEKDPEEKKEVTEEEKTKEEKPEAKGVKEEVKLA

| SMILES | IC50 (Histone deacetylase 8 [4]; read-out: IC50) [nM] | IC50 (Histone deacetylase 8 [5]; read-out: IC50) [nM] | IC50 (Histone deacetylase 1; read-out: IC50) [nM] | IC50 ([6]; read-out: IC50) [nM] | IC50 (Histone deacetylase 8 [4]) | IC50 (Histone deacetylase 8 [5]) | IC50 (Histone deacetylase 1) | IC50 [6] | Activity (Schistosoma mansoni [1]) [%] | Activity (Schistosoma mansoni [2]) [%] | viability at 24 h, 50 µM [3] [%] |
| --- | --- | --- | --- | --- | --- | --- | --- | --- | --- | --- | --- |
| O=C(NO)c1ccc(Br)c(NC(=O)c2ccccc2)c1 | 150 | 191 | 7400 | 150 |  |  |  |  | 70.8 | 63.1 | 64.3 |
| O=C(NO)c1ccc(F)c(NC(=O)c2ccccc2)c1 | 178 | 318 | 22300 | 500 |  |  |  |  | 82 | 78.6 | 81.8 |
| O=C(NO)c1cccc(N(Cc2ccccc2)Cc2ccccc2)c1 | 9290 | 2190 | 42300 | 8600 |  |  |  |  | 77.9 | 74.6 | 7.7 |
| O=C(C1CCCCC1)N1CC(=O)N2CCc3ccccc3C2C1 (stereo not drawn) [PRAZIQUANTEL] |  |  |  |  |  |  |  |  | 92 | 89 |  |
| COc1ccc(Cn2ccc3ccc(C(=O)NO)cc32)cc1 | 436 |  |  |  |  |  |  |  | 70.6 | 62.3 |  |
| O=C(NO)c1ccc2ccccc2n1 | 8200 | 582 |  |  |  |  |  |  | 95.6 |  | 73.3 |
| O=C(NO)c1ccc(Cl)c(NC(=O)c2cccc(Oc3ccccc3)c2)c1 | 396 | 449 | 6400 | 300 |  |  |  |  | 62.9 | 55 | 62 |
| O=C(NO)c1ccc(Cl)c(NC(=O)c2ccc(Oc3ccccc3)cc2)c1 | 979 | 1080 | 8500 | 150 |  |  |  |  |  |  |  |
| O=C(NO)c1cccc(NC2CCCCC2)c1 | 3630 | 830 | 130000 |  |  |  |  |  | 82.7 |  | 70.7 |
| COc1ccc(C(=O)NO)cc1OCc1ccccc1 | 268 |  |  |  |  |  |  |  |  |  |  |
| O=C1CCSc2ccc(C(=O)NO)cc2N1 | 1220 | 620 | 9800 | 1300 |  |  |  |  |  |  |  |
| Cc1ccc(C(=O)NO)cc1NC(=O)c1ccc2ccccc2n1 | 96.1 | 30.3 | 2700 | 90 |  |  |  |  | 74.9 | 59.4 |  |
| COc1ccc(C(=O)NO)cc1S(=O)(=O)Nc1ccc(C)cc1 | 485 | 19.8 | 20000 | 2400 |  |  |  |  | 77.7 | 73.8 | 80.2 |
| CC1Sc2ccc(C(=O)NO)cc2NC1=O (stereo not drawn) | 1480 | 970 | 27500 | 3600 |  |  |  |  |  |  |  |
| O=C(NO)c1cccc(NC(=O)c2ccccc2)c1 | 468 | 582 |  |  |  |  |  |  | 79.2 | 75.6 |  |
| COc1ccc(C(=O)O)cc1NC(=O)c1ccc(-c2ccccc2)cc1 |  |  |  |  | Not Active | Not Active | Not Active | Not Active |  |  |  |
| COC(=O)c1ccc(OC)c(NC(=O)c2ccc(-c3ccccc3)cc2)c1 |  |  |  |  | Not Active | Not Active | Not Active | Not Active |  |  | 47.2 |
| O=C(NO)c1ccc(Cl)c(NC(=O)c2ccc([N+](=O)[O-])cc2)c1 | 394 |  |  |  |  |  |  |  | 85.3 | 68.1 | 79.1 |

Further lines, with some results ahead:

| IC50 (Histone deacetylase 8 [4]; read-out: IC50) [nM] | IC50 (Histone deacetylase 8 [5]; read-out: IC50) [nM] | IC50 (Histone deacetylase 1; read-out: IC50) [nM] | IC50 ([6]; read-out: IC50) [nM] | IC50 (Histone deacetylase 8 [4]) | IC50 (Histone deacetylase 8 [5]) | IC50 (Histone deacetylase 1) | IC50 [6] | SMILES | Activity (Schistosoma mansoni [1]) [%] | Activity (Schistosoma mansoni [2]) [%] | viability at 24 h, 50 µM [3] [%] |
| --- | --- | --- | --- | --- | --- | --- | --- | --- | --- | --- | --- |
| 147 | 236 | 4100 | 130 |  |  |  |  | COc1ccc(C(=O)Nc2cc(C(=O)NO)ccc2Cl)cc1 | 63.2 | 60.7 | 62.5 |
| 122 | 548 | 13000 | 2300 |  |  |  |  | COc1ccc(C(=O)NO)cc1NC(=O)c1ccc(Cl)cc1Cl | 77.8 | 50.7 | 95.1 |
| 67 | 120 | 11600 | 120 |  |  |  |  | O=C(NO)c1ccc(Cl)c(NC(=O)c2ccccc2)c1 | 84.7 |  | 72.2 |
| 183 | 512 | 28900 | 5100 |  |  |  |  | COc1ccc(C(=O)NO)cc1NC(=O)Cc1ccccc1 | 83.3 | 82.8 | 88.7 |
| 146 | 240 | 2900 | 900 |  |  |  |  | COc1ccc(C(=O)NO)cc1NC(=O)c1ccc(Cl)cc1 |  |  | 92.6 |
| 190 | 88.3 | 2300 | 2500 |  |  |  |  | COc1ccc(C(=O)NO)cc1NC(=O)c1ccccc1 | 77.4 | 74.8 | 67.3 |
| 129 | 172 | 4600 | 1300 |  |  |  |  | CCOc1ccc(C(=O)NO)cc1NC(=O)c1ccccc1 | 89.7 |  | 70.4 |
| 699 | 211 | 9600 | 3100 |  |  |  |  | COc1ccc(C(=O)NO)cc1NC(=O)c1ccccc1Cl | 89.5 | 66.5 | 96.9 |
| 267 |  |  |  |  |  |  |  | CCCOc1ccc(C(=O)NO)cc1NC(=O)c1ccccc1 |  |  | 97.4 |
| 305 | 438 | 4400 | 1000 |  |  |  |  | CCOc1ccc(C(=O)Nc2cc(C(=O)NO)ccc2OC)cc1 |  |  | 87.7 |
| 290 |  |  |  |  |  |  |  | COc1ccc(C(=O)NO)cc1NC(=O)c1cccc(-c2ccccc2)c1 | 58.8 | 57 | 76.2 |
